From ChEMBL document CHEMBL1124475, “The thieno[3,2-c]pyridine and furo[3,2-c]pyridine rings: new pharmacophores with potential antipsychotic activity” (J Med Chem, 1989)
Calls of active or inactive are those of the source. No cut-off for these calls is given here.

Columns and labels:
Rattus norvegicus [1] = assay: Spontaneous discharge activity of individual serotonergic neurons in the dorsal raphe (DR) nucleus when administered intravenously in anesthetized male Sprague-Dawley rats; (Inhibitory); assay type: functional; details: iv
Rattus norvegicus [2] = assay: Spontaneous discharge activity of individual dopaminergic neurons in substantia nigra (A9DA cells) when administered subcutaneously at dose of 5.0 mg/kg/day in anesthetized male Sprague-Dawley rats; small increase in the number of DA cells per track; assay type: functional, organism-based
Rattus norvegicus [3] = assay: Induction of catalepsy in rats when administered perorally and maximum dose examined was 4 times the ED50 value established in CAR; Inactive; assay type: functional, organism-based
[4] = target: Serotonin 2 (5-HT2) receptor (Rattus norvegicus, UniProt P30994+P08909+P14842); assay: Ability to bind at serotonin 5-hydroxytryptamine 2 receptors of rat cortex by displacing [3H]spiperone
Rattus norvegicus [5] = assay: Spontaneous discharge activity of individual noradrenergic neurons in the locus coeruleus (LC) when administered intravenously in anesthetized male Sprague-Dawley rats; (excitatory); assay type: functional; details: iv
Rattus norvegicus [6] = assay: Reversal of trifluoperazine-induced catalepsy in rats when administered perorally; assay type: functional; details: po
Rattus norvegicus [7] = assay: Conditioned avoidance response (CAR) when administered perorally; assay type: functional; details: po
[8] = target: Serotonin 1 (5-HT1) receptor (Rattus norvegicus, UniProt P28564+P30940+P19327+P28565); assay: Ability to bind at 5-hydroxytryptamine 1 receptor of rat hippocampus by displacing [3H]5-HT; assay type: tissue-based
Method in brief: (§1)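 Rat receptor radioligand displacement, five test-ligand concentrations used to calculate IC50, each assay in duplicate. Some compounds determined four times (in duplicate), with mean IC50 reported.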

Rattus norvegicus [9] = assay: Spontaneous discharge activity of individual dopaminergic neurons in the substantia nigra (A9 DA cells) when administered intravenously at a dose of 0.1-6.3 mg/kg in anesthetized male Sprague-Dawley rats; No effect at a dose of 0.1-6.3 mg/kg; assay type: functional, organism-based; details: A9DA
Rattus norvegicus [10] = assay: Spontaneous discharge activity of individual dopaminergic neurons in the ventral tegmentum neurons (A10 DA cells) when administered subcutaneously at a dose of 5.0 mg/kg/day in anesthetized male Sprague-Dawley rats; No effect at a dose of 0.1-6.3 mg/kg; assay type: functional, organism-based; details: A10DA
Rattus norvegicus [11] = assay: Blockade of apomorphine-induced stereotypy in rats when administered perorally; assay type: functional; details: po
[12] = target: T1, Adrenergic receptor alpha-1 (Rattus norvegicus, UniProt P15823+P23944+P43140); assay: Ability to bind at alpha-1 adrenergic receptor by displacing [3H]WB-4101; assay type: protein assay; method in brief: as §1
T1 sequence (P15823 whole entry): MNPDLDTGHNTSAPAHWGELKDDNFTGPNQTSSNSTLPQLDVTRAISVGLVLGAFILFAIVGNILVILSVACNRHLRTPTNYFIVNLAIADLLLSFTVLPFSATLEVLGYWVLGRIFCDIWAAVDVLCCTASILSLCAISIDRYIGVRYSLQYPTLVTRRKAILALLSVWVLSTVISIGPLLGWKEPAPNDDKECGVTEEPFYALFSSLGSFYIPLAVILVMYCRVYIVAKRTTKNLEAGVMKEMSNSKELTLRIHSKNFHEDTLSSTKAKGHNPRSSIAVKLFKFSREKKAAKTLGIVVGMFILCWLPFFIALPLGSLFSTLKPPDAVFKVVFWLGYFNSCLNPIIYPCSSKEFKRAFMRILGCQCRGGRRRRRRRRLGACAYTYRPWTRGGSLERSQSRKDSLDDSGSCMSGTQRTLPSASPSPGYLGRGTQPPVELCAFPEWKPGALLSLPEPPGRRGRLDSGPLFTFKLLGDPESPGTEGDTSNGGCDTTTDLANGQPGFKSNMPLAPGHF
T1 sequence (P23944 whole entry): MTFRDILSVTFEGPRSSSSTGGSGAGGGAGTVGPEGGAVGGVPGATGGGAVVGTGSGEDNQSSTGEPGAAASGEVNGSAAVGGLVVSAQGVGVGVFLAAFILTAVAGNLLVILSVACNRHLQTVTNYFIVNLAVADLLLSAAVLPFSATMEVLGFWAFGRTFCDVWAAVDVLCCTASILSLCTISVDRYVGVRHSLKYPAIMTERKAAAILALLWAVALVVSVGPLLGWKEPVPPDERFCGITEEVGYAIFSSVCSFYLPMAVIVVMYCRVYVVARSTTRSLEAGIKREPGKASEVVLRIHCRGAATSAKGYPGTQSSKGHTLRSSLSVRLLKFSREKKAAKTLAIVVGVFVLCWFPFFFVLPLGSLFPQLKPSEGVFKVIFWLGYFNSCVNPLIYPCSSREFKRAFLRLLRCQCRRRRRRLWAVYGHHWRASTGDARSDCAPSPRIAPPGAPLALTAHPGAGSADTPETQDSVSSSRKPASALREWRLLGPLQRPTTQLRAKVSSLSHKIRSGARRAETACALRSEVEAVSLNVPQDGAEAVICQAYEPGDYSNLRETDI
T1 sequence (P43140 whole entry): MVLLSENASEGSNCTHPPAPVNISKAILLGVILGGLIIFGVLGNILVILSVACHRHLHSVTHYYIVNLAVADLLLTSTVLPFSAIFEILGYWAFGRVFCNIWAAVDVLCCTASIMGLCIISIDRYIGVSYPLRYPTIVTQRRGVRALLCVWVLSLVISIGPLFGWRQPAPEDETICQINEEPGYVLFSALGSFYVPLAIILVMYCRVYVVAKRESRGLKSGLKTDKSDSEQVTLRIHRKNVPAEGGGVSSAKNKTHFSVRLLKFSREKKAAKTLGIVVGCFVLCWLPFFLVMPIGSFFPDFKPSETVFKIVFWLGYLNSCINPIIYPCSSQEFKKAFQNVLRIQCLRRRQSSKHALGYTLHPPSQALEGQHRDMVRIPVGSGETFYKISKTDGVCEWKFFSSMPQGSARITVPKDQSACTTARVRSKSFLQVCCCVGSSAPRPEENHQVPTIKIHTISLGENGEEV

Rattus norvegicus [13] = assay: Blockade of Sidman-avoidance activity in rats when administered perorally; assay type: functional; details: po
Method in brief: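 Rats trained in once-daily Sidman sessions until stable; non-learners after 3 days replaced. Twelve rats dosed 30 min before session. Each rat compared with mean of its previous three drug-free days by paired t test. Testing continued to minimally effective dose; maximum usually 100 mg/kg. MED is mean over 12 animals.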

Rattus norvegicus [14] = assay: Spontaneous discharge activity of individual dopaminergic neurons in the ventral tegmentum neurons (A10 DA cells) when administered intravenously at a dose of 0.1-6.3 mg/kg in anesthetized male Sprague-Dawley rats; No effect at a dose of 0.1-6.3 m g/kg; assay type: functional, organism-based; details: A10DA
D(2) dopamine receptor = D(2) dopamine receptor (Rattus norvegicus, UniProt P61169); assay: Ability to bind at Dopamine receptor D2 of rat corpus striatum by displacing [3H]spiperone; method in brief: as §1
Chain of D(2) dopamine receptor (P61169 whole entry): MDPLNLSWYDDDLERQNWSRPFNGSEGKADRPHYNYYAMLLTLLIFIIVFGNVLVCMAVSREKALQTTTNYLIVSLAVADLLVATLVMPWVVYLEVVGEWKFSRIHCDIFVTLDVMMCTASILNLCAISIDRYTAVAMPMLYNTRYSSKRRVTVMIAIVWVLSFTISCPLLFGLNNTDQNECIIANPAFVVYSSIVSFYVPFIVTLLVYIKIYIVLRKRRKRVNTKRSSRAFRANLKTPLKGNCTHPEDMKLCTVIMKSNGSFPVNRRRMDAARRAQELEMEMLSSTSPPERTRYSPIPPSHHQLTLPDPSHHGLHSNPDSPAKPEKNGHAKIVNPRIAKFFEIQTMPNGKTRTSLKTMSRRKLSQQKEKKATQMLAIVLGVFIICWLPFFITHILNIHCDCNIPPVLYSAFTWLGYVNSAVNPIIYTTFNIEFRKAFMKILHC

O=C1COCC(=O)N1CCCCN1CCN(c2nccc3occc23)CC1
ED50 (Rattus norvegicus [1]): 0.01 mg/kg | ED25 (Rattus norvegicus [2]): inactive | ED50 (Rattus norvegicus [3]): inactive | IC50 [4]: 55.2 nM | ED25 (Rattus norvegicus [5]): 0.017 mg/kg | ED50 (Rattus norvegicus [6]): 2.2 mg/kg | ED50 (Rattus norvegicus [7]): 11.2 mg/kg | IC50 [8]: 33.5 nM | ED25 (Rattus norvegicus [9]): inactive | ED25 (Rattus norvegicus [10]): inactive | ED50 (Rattus norvegicus [11]): 34 mg/kg | IC50 [12]: 40.9 nM | MED (Rattus norvegicus [13]): 25 mg/kg | ED25 (Rattus norvegicus [14]): inactive | IC50 (D(2) dopamine receptor): > 1000 nM
